Source: PubChem
In the library only some 3.2% were active in any assay of this set; here they are far more common.
DENV2 CPE: DENV2-induced cell death inhibition; DENV2-infected cells, cytopathic effect rescue, plate reader; CPE inhibition, % at 9.99 µM; 350,000 compounds, 1.7% hits; AID 651640; in the data active means CPE inhibition above about 20%, passing the limit was not always enough; inconclusive means no clear call, values can overlap the other calls; tested in BHK-21 cells
Cneo AK release: causes C. neoformans cell lysis | lysis activity, % at 15 µM | AID 651654 | 360,000 compounds, 0.2% hits | adenylate kinase release luminescence, 4 h; normalised: neutral wells 0, clomiphene wells 100;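 active means mean lysis activity across replicates of at least 80%, whatever share of replicates individually reach that level; inactive means mean lysis activity below 80%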
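Signal: Adenylate kinase release luminescence | Assay system: Log-phase Cryptococcus neoformans yeast cells | Input: Cells at 5 × 10^6 per mL | Buffer or medium: Fresh YPD growth medium | Compound: Single dose | Schedule: Static 4 h at 37 °C with compound, 1 h detection | Controls: Clomiphene | Read-out: Luminescence rise reflecting yeast cell lysis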
S100A4 MyoIIA: S100A4-myosin IIA interaction inhibition; P26447; S100A4/TAMRA-MyoIIA peptide fluorescence polarization; inhibition, % at 10.7 µM; 360,000 compounds, 0.14% hits;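 active means mean inhibition of at least 70% across replicates, with every replicate also reaching that level; inconclusive means mean inhibition reaches 70% but some replicates fall short; inactive means mean inhibition below 70%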
Target sequence (P26447 whole entry, looked up): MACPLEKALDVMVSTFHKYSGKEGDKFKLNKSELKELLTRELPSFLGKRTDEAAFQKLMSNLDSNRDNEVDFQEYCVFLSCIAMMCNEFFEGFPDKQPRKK
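Test system: S100A4 monomer protein; Medium: HEPES pH 7.2 with CaCl2, KCl, NaCl, DTT, Triton; Probe or stimulus: TAMRA-labelled myosin IIA heavy-chain peptide probe, 5 nM; Doses: one dose per compound; Times: polarization read 5 min after assay mix addition, stable 5–60 min; Benchmarks: neutral control DMSO, positive control TFP.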
Ecoli rRNA inh: inhibitors of bacterial rRNA selective over humanized ribosomes | E. coli WT GFP vs humanized-ribosome RFP mutants, fluorescence, 24 h; stronger effect = lower value; DMSO median 0, no signal -100 | GFP signal change (wild-type ribosome), % (concentration not given with the values) | 350,000 compounds, 1.6% hits;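 active means significant combined selectivity score with lowered wild-type GFP, culture density cut under 30%, mutant RFP and density less affected; inactive means any of these conditions unmet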
MLL AF4-AF9 inh: MLL-AF4/AF9 protein interaction inhibition. inhibition, % at 10 µM. AlphaScreen, biotin-AF4 peptide binding to FLAG-AF9. 350,000 compounds, 0.47% hits. P42568;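 active means every replicate reaching a set inhibition limit, whatever the replicate mean, cut at about 25% in these data; inconclusive means mean inhibition reaches that limit but some replicates miss it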
Target sequence (P42568 whole entry, looked up): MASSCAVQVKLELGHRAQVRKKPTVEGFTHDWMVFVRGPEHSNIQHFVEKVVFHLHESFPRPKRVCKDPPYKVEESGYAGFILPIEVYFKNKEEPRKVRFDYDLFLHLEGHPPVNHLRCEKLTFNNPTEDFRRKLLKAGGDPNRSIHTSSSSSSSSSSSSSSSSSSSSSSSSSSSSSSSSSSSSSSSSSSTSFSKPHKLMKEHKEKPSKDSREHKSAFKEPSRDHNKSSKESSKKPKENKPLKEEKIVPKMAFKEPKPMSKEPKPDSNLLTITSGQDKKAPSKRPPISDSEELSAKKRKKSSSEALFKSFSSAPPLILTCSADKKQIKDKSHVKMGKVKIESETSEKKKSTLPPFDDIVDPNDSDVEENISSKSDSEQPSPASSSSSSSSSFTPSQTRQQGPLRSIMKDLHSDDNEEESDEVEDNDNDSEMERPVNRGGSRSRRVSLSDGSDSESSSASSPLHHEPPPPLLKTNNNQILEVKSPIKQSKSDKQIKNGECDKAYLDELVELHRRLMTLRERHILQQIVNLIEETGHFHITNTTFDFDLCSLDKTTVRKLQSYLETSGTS
PfHsp90 yeast 2: inhibits growth of yeast expressing Plasmodium falciparum Hsp90. S. cerevisiae expressing PfHsp90, BacTiter-Glo ATP, 48 h; yeast lacking PDR1 and PDR3 efflux regulators. inhibition, % at 9.4 µM. 310,000 compounds, 0.32% hits. AID 504621;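 active means every replicate shows inhibition above about 80%, whatever the replicate mean, limit read from the data; inconclusive means mean inhibition reaches the set limit but some replicate falls short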
A number is an active result; . = inactive; ? = inconclusive; / = not tested or not shown; ! = not confirmed by another sample.

SMILES | DENV2 CPE | Cneo AK release | S100A4 MyoIIA | Ecoli rRNA inh | MLL AF4-AF9 inh | PfHsp90 yeast 2
O=C(C[C@H]1CC[C@@H]2[C@H](COC[C@@H](O)CN2S(=O)(=O)c2ccc(F)cc2)O1)NCc1ccc(Cl)c(Cl)c1 | . | . | . | . | . | /
C[C@@H]1CCCCO[C@H](CN(C)C)[C@@H](C)CN([C@H](C)CO)C(=O)c2cc(NS(=O)(=O)c3cn(C)cn3)ccc2O1 | . | . | . | . | . | /
CCC(CC)C(=O)Nc1c(C(=O)N2CCN(c3ccccc3)CC2)oc2ccccc12 | . | . | . | -30 | . | .
Cc1ccc(S(=O)(=O)N[C@@H]2CC[C@@H](CC(=O)NCc3ccc(Cl)c(Cl)c3)O[C@H]2CO)cc1 | . | . | . | . | . | /
Cc1ccc(S(=O)(=O)CCC(=O)NCc2ccccc2)cc1 | 22 | / | . | . | . | .
CCCNC(=O)N1C[C@@H](C)[C@@H](OC)CN(C)C(=O)c2cc(NC(=O)CC)ccc2OC[C@@H]1C | . | . | . | . | . | /
N#C[C@H]1[C@@H](c2ccccc2-c2cccc(F)c2)[C@@H](CO)N1C(=O)c1cccnc1 | . | / | . | . | . | /
O=C(C[C@@H]1CC[C@H]2[C@@H](COC[C@@H](O)CN2Cc2ccccc2F)O1)NCc1ccccc1F | . | . | . | . | . | /
S=C(NCCCc1ccccc1)Nc1ccccc1 | . | 104 | . | . | . | .
CC1=CN2C(=N)/C(=C/c3ccc([N+](=O)[O-])o3)C(=O)N=C2S1 | . | / | . | . | . | 97.2
O=C(c1ccccn1)N1CC(=O)N2[C@H](CO)[C@@H](c3ccc(C#Cc4ccccc4)cc3)[C@@H]2C1 | 52 | / | . | . | . | /
COc1ccccc1/C=C/C(=O)NC(=S)N(C)C1CCCCC1 | . | . | . | -24 | . | .
C[C@@H]1CN([C@H](C)CO)C(=O)c2c(c3ccccc3n2C)-c2ccccc2CO[C@@H]1CN(C)Cc1cccc2c1OCCCO2 | 28.0 | / | . | . | . | /
O=C(CC1S/C(=N/N=C/c2c[nH]c3ccccc23)NC1=O)Nc1ccccc1 (stereo not drawn) | 20 | / | . | . | . | .
Cc1ccc(S(=O)(=O)Nc2cccc3c2O[C@H](CN(C)Cc2ccc(C(=O)Nc4ccccc4N)cc2)[C@H](C)CN([C@H](C)CO)C3=O)cc1 | 21 | . | . | . | . | /
COc1ccc(Cl)cc1NC(=O)CN(C)CC(=O)NCc1cccs1 | . | . | . | . | . | .
C[C@@H]1CCCCO[C@@H](CN(C)Cc2ccncc2)[C@@H](C)CN([C@@H](C)CO)C(=O)c2cc(NC(=O)CCCN(C)C)ccc2O1 | . | . | . | . | . | /
CC(C)CC1C(=O)N(Cc2cn(Cc3ccco3)nn2)CCS(=O)(=O)N1Cc1ccc(-c2ccc(Cl)cc2)cc1 (stereo not drawn) | 22.6 | / | . | / | . | /
CCCN(CCC)C1=CC(=[N+]2CCCC2)CC(C)(C)C1 | . | / | . | -47 | . | .
CC1(c2nnc(-c3ccncc3)o2)CC(c2ccc(F)cc2)=NO1 (stereo not drawn) | . | . | . | . | 33.9 | .
CC(NCC(=O)Nc1cc(S(=O)(=O)N2CCCCCC2)ccc1Cl)c1ccccc1 (stereo not drawn) | . | . | . | -23 | . | .
C[C@H]1CN([C@@H](C)CO)C(=O)c2cc(NC(=O)Nc3cccc4ccccc34)ccc2O[C@@H]1CN(C)C(=O)Nc1ccc(C(F)(F)F)cc1 | . | 90 | . | . | . | /
CC(C)(C)C(O)C(Cc1ccccc1Cl)n1cncn1 (stereo not drawn) | . | . | . | . | . | 91.8
CCOc1ccccc1C1NC(=O)NC(C)=C1C(=O)OCc1ccccc1 (stereo not drawn) | . | . | . | . | . | .
O=C(C[C@@H]1C=C[C@H](NS(=O)(=O)c2ccccc2)[C@H](CO)O1)N1CCC(Cc2ccccc2)CC1 | . | / | . | . | . | /
SMILES | DENV2 CPE | Cneo AK release | S100A4 MyoIIA | Ecoli rRNA inh | MLL AF4-AF9 inh | PfHsp90 yeast 2
Cc1cc2ccccn2c1C(=O)c1cc([N+](=O)[O-])cc([N+](=O)[O-])c1 | / | / | . | . | 32.6 | .
Cc1ccc(NC(=O)C2CCN(S(C)(=O)=O)CC2)cc1Cl | 29.2 | . | . | . | . | .
C[C@@H]1CCCCO[C@@H](CN(C)C(=O)Nc2ccc(C(F)(F)F)cc2)[C@@H](C)CN([C@H](C)CO)C(=O)c2cc(NC(=O)NC3CCCCC3)ccc2O1 | . | / | . | . | . | /
CCCC1CCC(c2ccc(/C(N)=N/O)cc2)CC1 (stereo not drawn) | . | / | . | . | . | 91.5
CCCNC(=O)N[C@H]1C=C[C@@H](CC(=O)N2CCN(C)CC2)O[C@@H]1CO | . | . | 124.9 | . | . | /
COc1cccc(CN(C)C[C@@H]2OCc3ccccc3-c3c(n(C)c4ccccc34)C(=O)N([C@@H](C)CO)C[C@H]2C)c1 | 49.3! | . | . | . | . | /
O=C(C[C@@H]1CC[C@H]2[C@@H](COC[C@H](O)CN2Cc2ccc3c(c2)OCO3)O1)N1CCOCC1 | . | . | . | . | . | /
COc1ccc(Cl)cc1NC(=S)NNC(=O)c1cccs1 | . | / | . | -32.3 | . | .
C[C@H]1CN([C@@H](C)CO)C(=O)c2cccc(NS(=O)(=O)c3ccc(F)cc3)c2O[C@H]1CN(C)Cc1ccc(C(=O)Nc2ccccc2N)cc1 | 22 | / | . | . | . | /
COCCNC(=O)C[C@@H]1C[C@H]2c3cc(NC(=O)Nc4ccccc4)ccc3O[C@H]2[C@H](CO)O1 | . | . | . | . | . | /
O=C(C[C@H]1CC[C@@H](NS(=O)(=O)c2ccccc2)[C@@H](CO)O1)NCCN1CCCCC1 | . | . | . | . | . | /
O=C(NCC[C@@H]1CC[C@@H](NS(=O)(=O)c2ccc(Cl)cc2)[C@H](CO)O1)Nc1ccc(F)cc1 | ? | / | . | . | . | /
CCCCNC(=S)Nc1cccc(C(C)=O)c1 | / | . | / | / | / | .
CC=Cc1ccc2n(c1=O)C[C@H]1[C@H](CO)[C@@H](C(=O)NCc3ccc4c(c3)OCO4)[C@@H]2N1C(=O)COC (mixture of isomers) | . | . | . | . | . | /
C[C@@H]1CN([C@H](C)CO)C(=O)c2ccccc2-c2ccccc2CO[C@@H]1CN(C)S(=O)(=O)c1ccc([N+](=O)[O-])cc1 | . | / | . | . | . | /
CNC[C@@H]1Oc2ccc(N(C)C)cc2CC(=O)N(C)C[C@H]1C | / | / | / | . | / | /
NC(=O)c1cc(Cl)cn(-c2ccccc2)c1=O | 82.5 | . | . | . | 49.8 | .
CC(C)(C)C1c2[nH]c3ccccc3c2CCN1CCCn1cccn1 (stereo not drawn) | / | . | / | / | / | .
CC=Cc1ccc2n(c1=O)C[C@@H]1[C@@H](CO)[C@H](C(=O)N3CCc4ccccc4C3)N(C(=O)C3CC3)[C@H]21 (mixture of isomers) | . | 97.1 | . | . | . | /
O=C(Nc1ccc2c(c1)[C@H]1C[C@@H](CC(=O)N3CCCCC3)O[C@@H](CO)[C@H]1O2)C1CCC1 | 25.9 | . | . | . | . | /
COc1ccc(NC(=O)Nc2ccc3c(c2)C(=O)N([C@@H](C)CO)C[C@H](C)[C@@H](CN(C)C)OCCCC[C@@H](C)O3)cc1 | . | . | . | . | . | /
COc1ccc(OC)c(CN2CCN(C(=O)c3ccc(C)c(S(=O)(=O)Nc4ccccc4OC)c3)CC2)c1 | . | . | . | . | 33 | .
